ChEMBL document CHEMBL6092224, “The Discovery and Preclinical Profile of ALG-000184, a Prodrug of the Potent Hepatitis B Virus Capsid Assembly Modulator ALG-001075” (J Med Chem, 2024)

Legend:
[1] = Cytotoxicity against human HepG2.117 cells assessed as cell viability upto 50 uM; format: toxicity, cell-based; conditions: hepg2.117, 50 µM
[2] = Ratio of drug concentration in blood to plasma in dog at 5 uM incubated for 60 mins; format: ADME, cell-free, Canis lupus familiaris
Procedure, shortened: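 Compound at 5 μM in whole blood of each species, 37 ± 1 °C for 60 min; blood-to-plasma ratio and red blood cell partitioning determined.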

[3] = Volume of distribution at steady state in Sprague-Dawley rat at 1 mg/kg, iv by LC-MS/MS analysis; format: ADME, organism-based; conditions: in vivo, read-out: Vdss
Procedure, shortened: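 Fasted males (C57BL6 mice, Sprague−Dawley rats, beagle dogs, cynomolgus monkeys) given a single IV dose of 1 mg/kg in 80% PEG 400 in water. Plasma concentrations measured by LC-MS/MS. Vss derived by noncompartmental analysis using nominal dose and nominal sampling times.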

[4] = Cmax in Sprague-Dawley rat at 5 mg/kg, po by LC-MS/MS analysis; format: ADME, organism-based; conditions: in vivo
Procedure, shortened: (§1)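 Single dose to fasted male C57BL6 mice, Sprague-Dawley rats, beagle dogs and cynomolgus monkeys, either IV at 1 mg/kg or PO as a solution at 5 mg/kg, in 80% PEG 400 in water. Plasma concentrations were measured by LC-MS/MS. PK parameters come from noncompartmental analysis using nominal doses and nominal sampling times.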

[5] = AUC (infinity) in Sprague-Dawley rat at 5 mg/kg, po by LC-MS/MS analysis; format: ADME, organism-based; conditions: in vivo; procedure, shortened: as §1
[6] = Oral bioavailability in Sprague-Dawley rat at 5 mg/kg by LC-MS/MS analysis; format: ADME, organism-based; conditions: in vivo
Procedure, shortened: (§2)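 Fasted male C57BL6 mice, Sprague–Dawley rats, beagle dogs, cynomolgus monkeys; single IV dose 1 mg/kg or PO solution 5 mg/kg in 80% PEG 400 in water; plasma concentrations measured, noncompartmental analysis with nominal doses and times; F from PO vs IV AUC.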

[7] = Cmax in Beagle dog at 5 mg/kg, po by LC-MS/MS analysis; format: ADME, organism-based, Canis lupus familiaris; conditions: in vivo; procedure, shortened: as §1
[8] = AUC (infinity) in Cynomolgous monkey at 1 mg/kg, iv by LC-MS/MS analysis; format: ADME, organism-based, Macaca fascicularis; conditions: cynomolgus monkey, in vivo; procedure, shortened: as §1
[9] = AUC (infinity) in Cynomolgous monkey at 5 mg/kg, po by LC-MS/MS analysis; format: ADME, organism-based, Macaca fascicularis; conditions: cynomolgus monkey, in vivo; procedure, shortened: as §1
[10] = Oral bioavailability in Cynomolgous monkey at 5 mg/kg by LC-MS/MS analysis; format: ADME, organism-based, Macaca fascicularis; conditions: cynomolgus monkey, in vivo; procedure, shortened: as §2
[11] = Effect on mitochondrial biogenesis in human HepG2 cells upto 10 uM; format: toxicity, cell-based; conditions: hepg2, 10 µM
[12] = Effect on mitochondrial activity in human HepG2 cells upto 10 uM; format: toxicity, cell-based; conditions: hepg2, 10 µM
[13] = Apparent permeability across apical to basal side in human Caco-2 cells at 2 uM incubated for 1 hr; format: ADME, cell-based
Procedure, shortened: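 Bidirectional transport across Caco-2 cells in HBSS, pH 7.4, 0.1% final DMSO. Compound was tested at 1 or 2 μM for 1 h at 37 °C, 5% CO2. Apical and basal samples gave apparent permeability A→B and B→A, and the efflux ratio.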

Row | Papp A→B at 1 h, 2 µM [13] | Compound | Activity [1] | blood plasma ratio at 1 h, 5 µM [2] | Vd [3] | Cmax [4] | AUC(0-inf) [5] | bioavailability [6] | Cmax [7] | AUC(0-inf) [8] | AUC(0-inf) [9] | bioavailability [10] | Activity [11] | Activity [12]
1 | – | C#CC1(NC(=O)C(=O)c2c(C)c(C(=O)Nc3ccc(F)c(C#N)c3)n(C)c2C)COC1 | Non-toxic | 0.82 | 0.5 L/kg | 1830 ng/mL | 8720 ng·h/mL | 62.8% | 1900 ng/mL | 2240 ng·h/mL | 2190 ng·h/mL | 19.6% | Non-toxic | Non-toxic
2 | 4.6 ×10⁻⁶ cm/s | C#CC1(N(COP(=O)([O-])[O-])C(=O)C(=O)c2c(C)c(C(=O)Nc3ccc(F)c(C#N)c3)n(C)c2C)COC1.[Na+].[Na+] | – | – | – | – | – | – | – | – | – | – | – | –
